Results reported in ChEMBL document CHEMBL4689842, “EUbOPEN Chemogenomics Library wave 1” (2021).
Where “and” joins values, the source holds several entries; their conditions need not be identical. Identical values can stand only once.

System: Fibroblast
Experiment: Multiplex assay against human fibroblast
Type: toxicity, cell-based
Details: 10 µM, compound concentration 10 uM
In short: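 Per cents of healthy-nucleus cells form the tubulin, mitochondrial-mass and membrane-permeability phenotype values. Live cells were stained at seeding with Hoechst33342, BioTracker Green Microtubule Cytoskeleton Dye, MitoTracker Red and Annexin V Alexa Fluor 680. After compound addition they were imaged on a CQ1 microscope at 37°C and 5% CO2, and CellPathfinder machine-learning gating split them into Hoechst high-intensity objects or normal cells, normal cells into healthy, pyknosed or fragmented nuclei, and pyknosed cells into mitotic or apoptotic.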

CN1C(=O)c2sccc2N(C)c2nc(Nc3ccc(S(N)(=O)=O)cc3)ncc21
Population Apoptotic (%) (12 h, replicate 1): 73% and 80%
Population Fragmented Nuclei (%) (12 h, replicate 1): 30% and 28%
Population Healthy Nuclei (%) (12 h, replicate 1): 50% and 56%
Population Hoechst High Intensity Objects (%) (12 h, replicate 1): 9% and 15%
Population Membrane Permeable-Phenotype (%) (12 h, replicate 1): 7% and 4%
Population Mitochondria Different-Phenotype (%) (12 h, replicate 1): 7%
Population Mitotic Cells (%) (12 h, replicate 1): 26% and 20%
Population Normal (%) (12 h, replicate 1): 90% and 84%
Population Pyknosed Nuclei (%) (12 h, replicate 1): 18% and 14%
Population Tubulin-Different-Phenotype (%) (12 h, replicate 1): 3% and 7%
Total Cell Count (12 h, replicate 1): 224 and 198
Population Fragmented Nuclei (%) (12 h, replicate 2): 52%
Population Healthy Nuclei (%) (12 h, replicate 2): 36% and 33%
Population Hoechst High Intensity Objects (%) (12 h, replicate 2): 32% and 34%
Population Membrane Permeable-Phenotype (%) (12 h, replicate 2): 13% and 8%
Population Mitochondria Different-Phenotype (%) (12 h, replicate 2): 13% and 0%
Population Mitotic Cells (%) (12 h, replicate 2): 42% and 100%
Population Normal (%) (12 h, replicate 2): 67% and 65%
Population Pyknosed Nuclei (%) (12 h, replicate 2): 11% and 13%
Population Tubulin-Different-Phenotype (%) (12 h, replicate 2): 4% and 0%
Total Cell Count (12 h, replicate 2): 91 and 55
Population Apoptotic (%) (24 h, replicate 1): 55% and 72%
Population Fragmented Nuclei (%) (24 h, replicate 1): 23% and 27%
Population Healthy Nuclei (%) (24 h, replicate 1): 60% and 52%
Population Hoechst High Intensity Objects (%) (24 h, replicate 1): 14% and 16%
Population Membrane Permeable-Phenotype (%) (24 h, replicate 1): 8%
Population Mitochondria Different-Phenotype (%) (24 h, replicate 1): 2%
Population Mitotic Cells (%) (24 h, replicate 1): 44% and 27%
Population Normal (%) (24 h, replicate 1): 85% and 83%
Population Pyknosed Nuclei (%) (24 h, replicate 1): 15% and 20%
Population Tubulin-Different-Phenotype (%) (24 h, replicate 1): 5% and 3%
Total Cell Count (24 h, replicate 1): 219 and 217
Population Apoptotic (%) (24 h, replicate 2): 45% and 50%
Population Fragmented Nuclei (%) (24 h, replicate 2): 59% and 52%
Population Healthy Nuclei (%) (24 h, replicate 2): 23% and 36%
Population Hoechst High Intensity Objects (%) (24 h, replicate 2): 33% and 37%
Population Membrane Permeable-Phenotype (%) (24 h, replicate 2): 0%
Population Mitochondria Different-Phenotype (%) (24 h, replicate 2): 6% and 0%
Population Mitotic Cells (%) (24 h, replicate 2): 54% and 50%
Population Normal (%) (24 h, replicate 2): 66% and 62%
Population Pyknosed Nuclei (%) (24 h, replicate 2): 17% and 11%
Population Tubulin-Different-Phenotype (%) (24 h, replicate 2): 6% and 15%
Total Cell Count (24 h, replicate 2): 96 and 58
